Data: ChEMBL document CHEMBL2034825, “Chemical syntheses and in vitro antibacterial activity of two desferrioxamine B-ciprofloxacin conjugates with potential esterase and phosphatase triggered drug release linkers” (2012)
Converted amounts (≈) assume the structure as drawn.

Assays:
Klebsiella pneumoniae = assay: Antibacterial activity against Klebsiella pneumoniae ATCC 700603 by broth microdilution method; format: functional
How it was run: (§1)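 MIC90 (µM) by broth microdilution in Mueller-Hinton broth No.2 (MHII) following CLSI guidelines. End point read visually. Each compound tested in triplicate.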

Escherichia coli [1] = assay: Antibacterial activity against Escherichia coli ATCC 25922 by broth microdilution method; format: functional; how it was run: as §1
Pseudomonas aeruginosa [2] = assay: Antibacterial activity against wild type Pseudomonas aeruginosa K799 at 50 uL of 0.2 mM solution of compound dissolved in 1:9 DMSO/MeOH measured after 24 hrs by agar well diffusion method; format: functional
How it was run: (§2)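 Agar well diffusion. 50 µL of a 0.2 mM solution in 1:9 DMSO/MeOH was filled into 9 mm wells in nutrient agar or Mueller Hinton II agar. Plates were incubated 24 h at 37 °C before inhibition zones were read. Zones were scored as partially clear (p, colonies in zone) or unclear (P, many colonies in zone).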

Staphylococcus aureus [3] = assay: Antibacterial activity against Staphylococcus aureus ATCC 29213 by broth microdilution method; format: functional; how it was run: as §1
Klebsiella aerogenes = assay: Antibacterial activity against Enterobacter aerogenes ATCC 35029 by broth microdilution method; format: functional; how it was run: as §1
Escherichia coli [4] = assay: Antibacterial activity against Escherichia coli X580 at 50 uL of 0.2 mM solution of compound dissolved in 1:9 DMSO/MeOH measured after 24 hrs by agar well diffusion method; format: functional; how it was run: as §2
Pseudomonas aeruginosa [5] = assay: Antibacterial activity against Pseudomonas aeruginosa K799/61 at 50 uL of 0.2 mM solution of compound dissolved in 1:9 DMSO/MeOH measured after 24 hrs by agar well diffusion method; format: functional; how it was run: as §2
Pseudomonas aeruginosa [6] = assay: Antibacterial activity against Pseudomonas aeruginosa K799/61 assessed as partially clear inhibition zone at 50 uL of 0.2 mM solution of compound dissolved in 1:9 DMSO/MeOH measured after 24 hrs by agar well diffusion method; format: functional; how it was run: as §2
Micrococcus luteus [7] = assay: Antibacterial activity against Micrococcus luteus ATCC 10240 at 50 uL of 0.2 mM solution of compound dissolved in 1:9 DMSO/MeOH measured after 24 hrs by agar well diffusion method; format: functional; how it was run: as §2
Acinetobacter baumannii = assay: Antibacterial activity against Acinetobacter baumannii ATCC 17961 by broth microdilution method; format: functional; how it was run: as §1
Staphylococcus aureus [8] = assay: Antibacterial activity against Staphylococcus aureus SG 511 at 50 uL of 0.2 mM solution of compound dissolved in 1:9 DMSO/MeOH measured after 24 hrs by agar well diffusion method; format: functional; how it was run: as §2
Pseudomonas aeruginosa [9] = assay: Antibacterial activity against Pseudomonas aeruginosa ATCC 27853 by broth microdilution method; format: functional; how it was run: as §1
Bacillus subtilis [10] = assay: Antibacterial activity against Bacillus subtilis ATCC 6633 at 50 uL of 0.2 mM solution of compound dissolved in 1:9 DMSO/MeOH measured after 24 hrs by agar well diffusion method; format: functional; how it was run: as §2
Enterococcus faecium = assay: Antibacterial activity against Enterococcus faecium NCTC 7171 by broth microdilution method; format: functional; how it was run: as §1
Escherichia coli [11] = assay: Antibacterial activity against Escherichia coli X580 at 0.33 ug/mL after 24 hrs by agar well diffusion method; settings: X580, 24 h, read-out: DIZ
Staphylococcus aureus [12] = assay: microbe, parasite or virus in culture; settings: SG 511, 24 h, read-out: DIZ
Pseudomonas aeruginosa [13] = assay: microbe, parasite or virus in culture; settings: K799/61, 24 h, read-out: DIZ
Bacillus subtilis [14] = assay: microbe, parasite or virus in culture; settings: ATCC 6633, 24 h, read-out: DIZ
Micrococcus luteus [15] = assay: Antibacterial activity against Micrococcus luteus ATCC 10240 assessed as unclear inhibition zone at 5 ug/mL after 24 hrs by agar well diffusion method; format: functional; settings: ATCC 10240, 24 h, read-out: DIZ
How it was run: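 Agar well diffusion with ciprofloxacin dissolved in H2O, tested at 5, 1.66 or […]. Solution was loaded into 9 mm wells in nutrient agar or Mueller Hinton II agar. Inhibition zones were read after 24 h at 37 °C. A zone was scored as P when unclear, with many colonies inside.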

Pseudomonas aeruginosa [16] = assay: microbe, parasite or virus in culture; settings: K799, 24 h, read-out: DIZ
Pseudomonas aeruginosa [17] = assay: microbe, parasite or virus in culture; settings: K799/61, 24 h, read-out: DIZ; remark: listed apart in the source
Pseudomonas aeruginosa [18] = assay: Antibacterial activity against Pseudomonas aeruginosa K799/61 assessed as unclear inhibition zone at 50 uL of 0.2 mM solution of compound dissolved in 1:9 DMSO/MeOH measured after 24 hrs by agar well diffusion method; format: functional; how it was run: as §2
Escherichia coli [19] = assay: Antibacterial activity against Escherichia coli X580 assessed as partially clear inhibition zone at 50 uL of 0.2 mM solution of compound dissolved in 1:9 DMSO/MeOH measured after 24 hrs by agar well diffusion method; format: functional; how it was run: as §2

Row | SMILES | MIC90 (Klebsiella pneumoniae) | MIC90 (Escherichia coli [1]) | diameter of the inhibition zone (DIZ) (Pseudomonas aeruginosa [2]) | MIC90 (Klebsiella aerogenes) | diameter of the inhibition zone (DIZ) (Escherichia coli [4]) | diameter of the inhibition zone (DIZ) (Pseudomonas aeruginosa [5]) | diameter of the inhibition zone (DIZ) (Micrococcus luteus [7]) | MIC90 (Acinetobacter baumannii) | diameter of the inhibition zone (DIZ) (Staphylococcus aureus [8]) | MIC90 (Pseudomonas aeruginosa [9]) | diameter of the inhibition zone (DIZ) (Bacillus subtilis [10]) | MIC90 (Enterococcus faecium) | also measured
1 | CC(=O)N(O)CCCCCNC(=O)CCC(=O)N(O)CCCCCNC(=O)CCC(=O)N(O)CCCCCNC(=O)CCC(=O)Oc1cc(C)cc(C)c1C(C)(C)CC(=O)N1CCN(c2cc3c(cc2F)c(=O)c(C(=O)O)cn3C2CC2)CC1 | 16 µM (≈ 18.9 µg/mL) | 1 µM (≈ 1.18 µg/mL) | 26 mm | 1 µM (≈ 1.18 µg/mL) | 29 mm | 27 mm | 0 mm | 8 µM (≈ 9.43 µg/mL) | 16 mm | 8 µM (≈ 9.43 µg/mL) | 26 mm | > 128 µM | MIC90 (Staphylococcus aureus [3]): 32 µM (≈ 37.7 µg/mL); diameter of the inhibition zone (DIZ) (Pseudomonas aeruginosa [6]): 37 mm
2 | O=C(O)c1cn(C2CC2)c2cc(N3CCNCC3)c(F)cc2c1=O [CIPROFLOXACIN] | 0.25 µM (≈ 0.0828 µg/mL) | < 0.015 µM | – | < 0.015 µM | – | – | – | 0.25 µM (≈ 0.0828 µg/mL) | – | 0.25 µM (≈ 0.0828 µg/mL) | – | 8 µM (≈ 2.65 µg/mL) | zone of inhibition at 0.33 µg/mL (Escherichia coli [11]): 31 mm; zone of inhibition at 5 µg/mL (Staphylococcus aureus [12]): 28 mm; zone of inhibition at 1.66 µg/mL (Pseudomonas aeruginosa [13]): 24 mm; zone of inhibition at 1.66 µg/mL (Bacillus subtilis [14]): 28 mm; zone of inhibition at 5 µg/mL (Micrococcus luteus [15]): 12 mm; zone of inhibition at 1.66 µg/mL (Pseudomonas aeruginosa [16]): 21 mm; zone of inhibition at 1.66 µg/mL (Pseudomonas aeruginosa [17]): 32 mm
3 | CC(=O)N(O)CCCCCNC(=O)CCC(=O)N(O)CCCCCNC(=O)CCC(=O)N(O)CCCCCNC(=O)CCC(=O)Oc1c(C)cc(OP(=O)(O)O)c(C(C)(C)CC(=O)N2CCN(c3cc4c(cc3F)c(=O)c(C(=O)O)cn4C3CC3)CC2)c1C | – | – | 0 mm | – | 21 mm | 0 mm | 0 mm | – | 0 mm | – | 0 mm | – | –
4 | CC(=O)N(O)CCCCCNC(=O)CCC(=O)N(O)CCCCCNC(=O)CCC(=O)N(O)CCCCCNC(=O)CCC(=O)N1CCN(c2cc3c(cc2F)c(=O)c(C(=O)O)cn3C2CC2)CC1 | – | – | 0 mm | – | 30 mm | – | 0 mm | – | 18 mm | – | 21 mm | – | diameter of the inhibition zone (DIZ) (Pseudomonas aeruginosa [18]): 26 mm; diameter of the inhibition zone (DIZ) (Escherichia coli [19]): 33 mm
